In brackets after ≈: the same amount, converted by molar mass.
Experiments:
physchem [1] = conditions: octanol/water, pH 7.4
physchem [2] = assay: physchem
[3] = Solubility in FaSSIF-V1 medium; format: physicochemical
[4] = Solubility in FeSSIF-V1 medium; format: physicochemical
[5] = Aqueous solubility at pH 7; format: physicochemical
[6] = AUC (0 to last) in Wistar rat at 10 mg/kg, po after 24 hrs by LC-MS-MS analysis; format: ADME, organism-based; parameters: route oral, dose 10 mg/kg, time 24 hrs; conditions: in vivo
In short: (§1)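 Rats received a single oral dose of 10 mg/kg (n = 3). Parameters are averages and Tmax is the median. Plasma was sampled at 8 h post-dose, among other times. Bioavailability is referenced to the 1 mg/kg iv dose (n = 2).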

[7] = AUC (0 to last) in beagle dog at 1 mg/kg, po after 24 hrs by LC-MS-MS analysis; format: ADME, organism-based, Canis lupus familiaris; parameters: route oral, time 24 hrs, dose 1 mg/kg; conditions: in vivo
In short: (§2)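 Dogs received a single oral dose of 1 mg/kg (n = 2). Parameters are averages and Tmax is the median. Plasma was sampled at 8 h post-dose, among other times. Bioavailability is referenced to the 1 mg/kg iv dose (n = 2).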

[8] = Cmax in Wistar rat at 10 mg/kg, po after 24 hrs by LC-MS-MS analysis; format: ADME, organism-based; parameters: route oral, time 24 hrs, dose 10 mg/kg; conditions: in vivo
In short: as §1

[9] = Cmax in beagle dog at 1 mg/kg, po after 24 hrs by LC-MS-MS analysis; format: ADME, organism-based, Canis lupus familiaris; parameters: route oral, dose 1 mg/kg, time 24 hrs; conditions: in vivo
In short: as §2

[10] = Tmax in Wistar rat at 10 mg/kg, po after 24 hrs by LC-MS-MS analysis; format: ADME, organism-based; conditions: in vivo
In short: as §1

[11] = Tmax in beagle dog at 1 mg/kg, po after 24 hrs by LC-MS-MS analysis; format: ADME, organism-based, Canis lupus familiaris; conditions: in vivo
In short: as §2

[12] = Oral bioavailability in Wistar rat at 10 mg/kg after 24 hrs by LC-MS-MS analysis; format: ADME, organism-based; conditions: in vivo
In short: as §1

[13] = Oral bioavailability in beagle dog at 1 mg/kg after 24 hrs by LC-MS-MS analysis; format: ADME, organism-based, Canis lupus familiaris; conditions: in vivo
In short: as §2

[14] = AUC (0 to infinity) in Wistar rat at 1 mg/kg, iv after 24 hrs by LC-MS-MS analysis; format: ADME, organism-based; parameters: route intravenous, dose 1 mg/kg, time 24 hrs; conditions: in vivo
In short: (§3)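 Single intravenous dose of 1 mg/kg in rat and in dog, with n = 2 animals per species. Parameters are reported as averages. Blood clearance is plasma clearance corrected for blood/plasma partitioning and expressed as a fraction of liver blood flow.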

[15] = AUC (0 to infinity) in beagle dog at 1 mg/kg, iv after 24 hrs by LC-MS-MS analysis; format: ADME, organism-based, Canis lupus familiaris; parameters: route intravenous, dose 1 mg/kg, time 24 hrs; conditions: in vivo
In short: as §3

[16] = Volume of distribution at steady state in Wistar rat at 1 mg/kg, iv after 24 hrs by LC-MS-MS analysis; format: ADME, organism-based; conditions: in vivo, read-out: Vdss
In short: as §3

[17] = Volume of distribution at steady state in beagle dog at 1 mg/kg, iv after 24 hrs by LC-MS-MS analysis; format: ADME, organism-based, Canis lupus familiaris; conditions: in vivo, read-out: Vdss
In short: as §3

[18] = Plasma concentration in Wistar rat at 10 mg/kg, po after 8 hrs by LC-MS-MS analysis; format: ADME, organism-based
In short: as §1

[19] = Plasma concentration in beagle dog at 1 mg/kg, po after 8 hrs by LC-MS-MS analysis; format: ADME, organism-based, Canis lupus familiaris
In short: as §2

[20] = Drug level in plasma of DBA/1 mouse at 1 to 100 mg/kg, po administered as single dose measured after 0.5 to 24 hrs; format: ADME, organism-based; conditions: in vivo, dose 1-100 mg/kg, time 0.5-24 hrs
In short: (§4)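 Naive male DBA/1 mice received one oral dose within the 1–100 mg/kg range, alongside a vehicle group. Compound plasma concentration was measured at 0.5, 6 or 24 h post-dose, with n = 3–5 per dose group. Values are mean + SEM, and the limit of quantification was 1.52 ng/mL.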

[21] = Tmax in DBA/1 mouse at 1 to 100 mg/kg, po administered as single dose measured after 0.5 to 24 hrs; format: ADME, organism-based; conditions: in vivo, dose 1-100 mg/kg, time 0.5-24 hrs
In short: as §4

[22] = Cmax in DBA/1 mouse plasma at 1 mg/kg, po administered as single dose measured after 0.5 hrs; format: ADME, organism-based; parameters: route oral, time 0.5 hrs, dose 1 mg/kg
In short: as §4

[23] = Cmax in DBA/1 mouse plasma at 100 mg/kg, po administered as single dose measured after 0.5 hrs; format: ADME, organism-based; parameters: route oral, dose 100 mg/kg, time 0.5 hrs
In short: as §4

[24] = Plasma concentration in DBA/1 mouse plasma at 30 mg/kg, po administered as single dose measured after 24 hrs; format: ADME, organism-based
In short: as §4

[25] = Plasma concentration in DBA/1 mouse plasma at 100 mg/kg, po administered as single dose measured after 24 hrs; format: ADME, organism-based
In short: as §4

logD (physchem [1]) | pKa (physchem [2]) | SMILES | also measured
1.7 | 7.3 | CN1CC[C@H](NC(=O)c2cc(-c3ccc(F)cc3F)on2)[C@@H](C(=O)NC2(c3ncccn3)CC2)C1 | 
 |  | O=C(NC1CCN(C2CCCCC2)CC1)c1cc(-c2ccc(F)cc2F)on1 | solubility [3]: 144 µg/mL (≈ 370 µM); solubility [4]: 196 µg/mL (≈ 503 µM); solubility [5]: 15 µg/mL (≈ 38.5 µM)
2.7 | 6.2 | O=C(N[C@H]1CCN(CC2(F)CC2)C[C@@H]1C(=O)NC1(c2ncccn2)CC1)c1cc(-c2ccc(F)cc2F)on1 | 
2.9 | 7.4 | O=C(N[C@H]1CCN(C2CCC2)C[C@@H]1C(=O)NC1(c2ncccn2)CC1)c1cc(-c2ccc(F)cc2F)on1 | 
3.9 |  | C[C@@H](NC(=O)[C@H]1CN(C2CCCCC2)CC[C@@H]1NC(=O)c1cc(-c2ccc(F)cc2F)on1)c1ccccn1 | solubility [3]: 38 µg/mL (≈ 70.7 µM); solubility [4]: > 910 µg/mL; solubility [5]: 4 µg/mL (≈ 7.44 µM)
3.1 | 7.7 | O=C(N[C@H]1CCN(CC2CCC2)C[C@@H]1C(=O)NC1(c2ncccn2)CC1)c1cc(-c2ccc(F)cc2F)on1 | 
2.5 | 7.6 | CCCN1CC[C@H](NC(=O)c2cc(-c3ccc(F)cc3F)on2)[C@@H](C(=O)NC2(c3ncccn3)CC2)C1 | 
2.9 |  | O=C(N[C@H]1CCN(C2CCCCC2)C[C@@H]1C(=O)NC1(c2ncccn2)CC1)c1cc(-c2ccc(F)cc2F)on1 | 
1.9 | 6.7 | COCCN1CC[C@H](NC(=O)c2cc(-c3ccc(F)cc3F)on2)[C@@H](C(=O)NC2(c3ncccn3)CC2)C1 | 
1.6 |  | O=C(NC1CCN(C2CCCCC2)CC1)c1noc(-c2ccc(F)cc2F)n1 | 
 |  | Cl.O=C(N[C@H]1CCN(CC2CC2)C[C@@H]1C(=O)NC1(c2ncccn2)CC1)c1cc(-c2ccc(F)cc2F)on1 | AUClast [6]: 827 ng·h/mL; AUClast [7]: 3620 ng·h/mL; Cmax [8]: 600 ng/mL; Cmax [9]: 314 ng/mL; Tmax [10]: 30 min; Tmax [11]: 90 min; bioavailability [12]: 35%; bioavailability [13]: 61%; AUC [14]: 238 ng·h/mL; AUC [15]: 5940 ng·h/mL; Vd [16]: 3.6 L/kg; Vd [17]: 1.6 L/kg; concentration at 8 h [18]: 18.3 ng/mL; concentration at 8 h [19]: 185 ng/mL
0.6 | 8.1 | O=C(N[C@H]1CCNC[C@@H]1C(=O)NC1(c2ncccn2)CC1)c1cc(-c2ccc(F)cc2F)on1 | 
2.2 | 6.8 | O=C(N[C@H]1CCN(CCCF)C[C@@H]1C(=O)NC1(c2ncccn2)CC1)c1cc(-c2ccc(F)cc2F)on1 | 
1.8 | 7.6 | CCN1CC[C@H](NC(=O)c2cc(-c3ccc(F)cc3F)on2)[C@@H](C(=O)NC2(c3ncccn3)CC2)C1 | 
> 3.8 |  | O=C(N[C@H]1CCN(C2CCCCC2)C[C@@H]1C(=O)NC1(c2ccccn2)CC1)c1cc(-c2ccc(F)cc2F)on1 | 
> 4.1 |  | C[C@@H](NC(=O)[C@H]1CN(C2CCCCC2)CC[C@@H]1NC(=O)c1cc(-c2ccc(F)cc2F)on1)c1ccccc1 | 
1.6 | < 2 | CC(=O)N1CC[C@H](NC(=O)c2cc(-c3ccc(F)cc3F)on2)[C@@H](C(=O)NC2(c3ncccn3)CC2)C1 | 
1.8 | 8 | CC(C)N1CC[C@H](NC(=O)c2cc(-c3ccc(F)cc3F)on2)[C@@H](C(=O)NC2(c3ncccn3)CC2)C1 | 
2.5 | 7.7 | O=C(N[C@H]1CCN(CC2CC2)C[C@@H]1C(=O)NC1(c2ncccn2)CC1)c1cc(-c2ccc(F)cc2F)on1 | solubility [3]: 513 µg/mL (≈ 982 µM); solubility [4]: > 880 µg/mL; solubility [5]: 374 µg/mL (≈ 716 µM); Drug uptake [20]: Dose-dependent effect; Tmax [21]: 30 min; Cmax [22]: 6 ng/mL; Cmax [23]: 4280 ng/mL; concentration at 24 h [24]: < 1.52 ng/mL; concentration at 24 h [25]: 14 ng/mL
2.4 | 6.1 | O=C(N[C@H]1CCN(C2CC2)C[C@@H]1C(=O)NC1(c2ncccn2)CC1)c1cc(-c2ccc(F)cc2F)on1 | 
3.8 |  | CC(C)(NC(=O)[C@H]1CN(C2CCCCC2)CC[C@@H]1NC(=O)c1cc(-c2ccc(F)cc2F)on1)c1ccccn1 | 
 |  | CN(C)C(=O)[C@H]1CN(C2CCCCC2)CC[C@@H]1NC(=O)c1cc(-c2ccc(F)cc2F)on1 (racemic) | solubility [3]: 569 µg/mL (≈ 1240 µM); solubility [4]: 652 µg/mL (≈ 1420 µM); solubility [5]: 192 µg/mL (≈ 417 µM)
2.9 | 5.2 | O=C(N[C@H]1CCN(C2CC(F)(F)C2)C[C@@H]1C(=O)NC1(c2ncccn2)CC1)c1cc(-c2ccc(F)cc2F)on1 | 
> 4.1 |  | O=C(N[C@H]1CCN(C2CCCCC2)C[C@@H]1C(=O)NCc1ccccc1)c1cc(-c2ccc(F)cc2F)on1 | 

Source: ChEMBL document CHEMBL4699667, “Discovery of the Potent, Selective, Orally Available CXCR7 Antagonist ACT-1004-1239” (J Med Chem, 2020)
